Source: ChEMBL document CHEMBL3421537, “Synthesis and biological evaluation of nitrated 7-, 8-, 9-, and 10-hydroxyindenoisoquinolines as potential dual topoisomerase I (Top1)-tyrosyl-DNA phosphodiesterase I (TDP1) inhibitors” (J Med Chem, 2015)
Active and inactive are the calls of the source.

Key:
[1] = target: T1, DNA topoisomerase 1 (Homo sapiens) (UniProt P11387); assay: Inhibition of human recombinant Top1 expressed in baculovirus-infected insect Sf9 cells using 3'-[32P]-end-labeled 117 bp DNA as substrate assessed as inhibition of DNA cleavage after 20 mins by PAGE analysis relative to 1 uM camptothecin
T1 sequence (whole entry): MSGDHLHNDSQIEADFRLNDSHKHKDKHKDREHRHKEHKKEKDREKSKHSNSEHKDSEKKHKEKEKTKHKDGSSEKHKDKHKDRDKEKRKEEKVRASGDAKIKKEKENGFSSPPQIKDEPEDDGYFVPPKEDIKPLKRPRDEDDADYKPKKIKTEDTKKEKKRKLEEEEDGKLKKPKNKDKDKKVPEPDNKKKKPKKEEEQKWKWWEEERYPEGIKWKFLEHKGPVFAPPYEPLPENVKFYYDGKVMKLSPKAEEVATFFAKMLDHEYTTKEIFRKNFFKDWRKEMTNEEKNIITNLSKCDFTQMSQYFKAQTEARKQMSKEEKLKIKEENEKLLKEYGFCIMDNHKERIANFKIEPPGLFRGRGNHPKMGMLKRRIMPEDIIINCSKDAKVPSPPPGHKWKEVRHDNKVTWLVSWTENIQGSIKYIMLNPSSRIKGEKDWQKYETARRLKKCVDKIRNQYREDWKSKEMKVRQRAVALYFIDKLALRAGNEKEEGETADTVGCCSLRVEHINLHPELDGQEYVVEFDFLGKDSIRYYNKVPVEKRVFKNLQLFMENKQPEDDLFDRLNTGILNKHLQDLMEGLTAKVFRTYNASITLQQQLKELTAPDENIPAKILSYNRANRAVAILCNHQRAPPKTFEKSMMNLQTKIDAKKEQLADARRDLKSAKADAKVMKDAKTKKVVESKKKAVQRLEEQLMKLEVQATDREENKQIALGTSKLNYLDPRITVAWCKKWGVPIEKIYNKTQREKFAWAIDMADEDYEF
In short: (§1)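 About 2 nM 3′-[32P]-end-labeled 117-bp DNA (Klenow fill-in with [α32P]dGTP) incubated with recombinant Top1 and compound for 20 min at room temperature. Stopped with 0.5% SDS, run on 20% denaturing PAGE, read by phosphorimager. Cleavage bands scored visually against 1 μM camptothecin on a 0 to +++++ scale.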

[2] = tested on: DU-145; assay: Cytotoxicity against human DU145 cells; type: functional
In short: (§2)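 NCI-60 screen (NCI-DTP): one-dose prescreen at 10 μM, then five concentrations from 100 μM to 10 nM for compounds passing the cutoff. GI50 (50% growth inhibition) interpolated from the five-dose data. Single determination.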

[3] = Cytotoxicity against human UACC62 cells; type: functional; conditions: UACC-62; in short: as §2
[4] = Cytotoxicity against human HCT116 cells; type: functional; conditions: HCT-116; in short: as §2
[5] = tested on: SF-539; assay: Cytotoxicity against human SF539 cells; type: functional; in short: as §2
[6] = target: T1, DNA topoisomerase 1 (Homo sapiens); assay: Poisoning activity at human recombinant Top1 expressed in baculovirus-infected insect Sf9 cells using 3'-[32P]-end-labeled 117 bp DNA as substrate assessed as trapping of enzyme cleavage complex at 0.005 to 100 uM measured after 20 mins by PAGE analysis; in short: as §1
[7] = target: T1, DNA topoisomerase 1 (Homo sapiens); assay: Poisoning activity at human recombinant Top1 expressed in baculovirus-infected insect Sf9 cells using 3'-[32P]-end-labeled 117 bp DNA as substrate assessed as delay in reversal of drug-enzyme-DNA cleavage complex formation at 1 uM measured over 10 mins by PAGE analysis
[8] = tested on: MCF7; assay: Cytotoxicity against human MCF7 cells; type: functional; in short: as §2
[9] = Cytotoxicity against human OVCAR3 cells; type: functional; conditions: OVCAR-3; in short: as §2
[10] = tested on: SN12C; assay: Cytotoxicity against human SN12C cells; type: functional; in short: as §2
[11] = target: Tyrosyl-DNA phosphodiesterase 1 (Homo sapiens, UniProt Q9NUW8); assay: Inhibition of human recombinant TDP1 assessed as hydrolysis of N14Y to N14P after 15 mins by PAGE analysis
[12] = tested on: HOP-62; assay: Cytotoxicity against human HOP62 cells; type: functional; in short: as §2
[13] = target: T1, DNA topoisomerase 1 (Homo sapiens); assay: Inhibition of human recombinant Top1 expressed in baculovirus-infected insect Sf9 cells using 3'-[32P]-end-labeled 117 bp DNA as substrate assessed as inhibition of DNA cleavage after 20 mins by PAGE analysis; in short: as §1

Tyrosyl-DNA phosphodiesterase 1, sequence (Q9NUW8 whole entry): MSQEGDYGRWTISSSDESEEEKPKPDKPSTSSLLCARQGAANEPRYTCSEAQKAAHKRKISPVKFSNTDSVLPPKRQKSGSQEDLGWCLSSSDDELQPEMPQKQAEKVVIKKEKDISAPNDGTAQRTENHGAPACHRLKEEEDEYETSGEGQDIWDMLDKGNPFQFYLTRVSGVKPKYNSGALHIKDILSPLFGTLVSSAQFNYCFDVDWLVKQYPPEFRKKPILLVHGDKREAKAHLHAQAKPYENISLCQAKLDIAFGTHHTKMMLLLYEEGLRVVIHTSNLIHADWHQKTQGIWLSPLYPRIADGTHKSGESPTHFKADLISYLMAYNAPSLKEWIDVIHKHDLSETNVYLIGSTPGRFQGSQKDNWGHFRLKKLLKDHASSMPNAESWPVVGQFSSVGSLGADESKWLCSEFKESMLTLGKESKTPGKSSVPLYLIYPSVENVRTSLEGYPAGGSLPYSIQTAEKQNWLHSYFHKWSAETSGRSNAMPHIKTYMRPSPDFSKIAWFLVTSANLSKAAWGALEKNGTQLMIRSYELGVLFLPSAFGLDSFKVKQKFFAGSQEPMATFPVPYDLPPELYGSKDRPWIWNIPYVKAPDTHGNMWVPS

Structure (SMILES) | inhibition [1] | GI50 [2] [nM] | GI50 [3] [nM] | GI50 [4] [nM] | GI50 [5] [nM] | Activity [6] | Activity [7] | GI50 [8] [nM] | GI50 [9] [nM] | GI50 [10] [nM] | inhibition [11] | GI50 [12] [nM] | IC50 [11] [nM] | inhibition [13]
O=C1c2cc(O)ccc2-c2c1c1ccc([N+](=O)[O-])cc1c(=O)n2CCCBr | Active | < 10 | < 10 | < 10 | < 10 | Active | Active | < 10 | 23 | < 10 | – | – | – | –
O=C1c2ccccc2-c2c1c1ccccc1c(=O)n2CCCNCCCNCCCn1c2c(c3ccccc3c1=O)C(=O)c1ccccc1-2 | – | – | – | – | – | – | – | – | – | – | Dose-dependent effect | – | – | –
COc1cc2c(cc1O)-c1c(c3ccc([N+](=O)[O-])cc3c(=O)n1CCCN)C2=O | 50% | 430 | 950 | 150 | 660 | – | – | 170 | 1700 | 450 | Dose-dependent effect | 470 | – | –
O=C1c2ccc(O)cc2-c2c1c1ccc([N+](=O)[O-])cc1c(=O)n2CCCN1CCOCC1 | Active | 34 | 20 | 26 | 21 | – | – | < 10 | 41 | 36 | – | 25 | > 111000 | Dose-dependent effect
O=C1c2c(O)cccc2-c2c1c1ccc([N+](=O)[O-])cc1c(=O)n2CCCN1CCOCC1 | 50% | – | 390 | 550 | 200 | – | – | 64 | 29000 | – | – | 12000 | > 111000 | Dose-dependent effect
COc1cc2c(cc1O)C(=O)c1c-2n(CCCn2ccnc2)c(=O)c2cc(OC)c(OC)cc12 | – | – | – | – | – | – | – | – | – | – | – | – | > 111000 | –
O=C1c2cc(O)ccc2-c2c1c1ccc([N+](=O)[O-])cc1c(=O)n2CCCN1CCOCC1 | Active | < 10 | < 10 | < 10 | < 10 | – | – | < 10 | < 10 | < 10 | – | < 10 | > 111000 | –
O=C1c2c(O)cccc2-c2c1c1ccc([N+](=O)[O-])cc1c(=O)n2CCCn1ccnc1 | 75% | 130 | 180 | 130 | 150 | – | – | 56 | 230 | 170 | – | 81 | > 111000 | Dose-dependent effect
COc1cc2c(cc1O)C(=O)c1c-2n(CCCN)c(=O)c2cc([N+](=O)[O-])ccc12 | 50% | < 10 | < 10 | < 10 | < 10 | – | – | < 10 | 27 | < 10 | Dose-dependent effect | < 10 | – | –
O=C1c2ccc(O)cc2-c2c1c1ccc([N+](=O)[O-])cc1c(=O)n2CCCn1ccnc1 | 75% | < 10 | < 10 | < 10 | < 10 | – | – | < 10 | 23 | < 10 | – | – | > 111000 | Dose-dependent effect
COc1cc2c(cc1O)C(=O)c1c-2n(CCCn2ccnc2)c(=O)c2cc([N+](=O)[O-])ccc12 | 20% | < 10 | < 10 | < 10 | < 10 | – | – | < 10 | < 10 | < 10 | Dose-dependent effect | < 10 | > 111000 | –
COc1cc2c(cc1O)C(=O)c1c-2n(CCCN2CCOCC2)c(=O)c2cc([N+](=O)[O-])ccc12 | 50% | < 10 | < 10 | < 10 | < 10 | – | – | < 10 | – | < 10 | Dose-dependent effect | < 10 | > 111000 | –
COc1cc2c(cc1O)C(=O)c1c-2n(CCCN2CCOCC2)c(=O)c2cc(OC)c(OC)cc12 | – | – | – | – | – | – | – | – | – | – | – | – | > 111000 | –
COc1cc2c(cc1O)-c1c(c3ccc([N+](=O)[O-])cc3c(=O)n1CCCN1CCOCC1)C2=O | 50% | 110 | 39 | – | 130 | – | – | 35 | 720 | 63 | – | 79 | > 111000 | –
NCCCn1c2c(c3ccc([N+](=O)[O-])cc3c1=O)C(=O)c1cc(O)ccc1-2 | Active | 52 | 41 | 78 | 30 | – | – | 26 | 220 | 46 | – | 56 | – | –
COc1cc2c(cc1O)-c1c(c3cc(OC)c(OC)cc3c(=O)n1CCCn1ccnc1)C2=O | – | – | – | – | – | – | – | – | – | – | – | – | > 111000 | –
COc1cc2c(cc1O)-c1c(c3ccc([N+](=O)[O-])cc3c(=O)n1CCCn1ccnc1)C2=O | 50% | 51 | – | 71 | 49 | – | – | 20 | 320 | 51 | – | 85 | – | –
NCCCn1c2c(c3ccc([N+](=O)[O-])cc3c1=O)C(=O)c1c(O)cccc1-2 | 75% | 1200 | 2500 | 470 | 1700 | – | – | 250 | 2900 | 3400 | – | 1900 | – | –
NCCCn1c2c(c3ccc([N+](=O)[O-])cc3c1=O)C(=O)c1ccc(O)cc1-2 | 75% | 350 | – | 220 | 210 | – | – | 120 | 270 | – | – | – | – | –
O=C1c2cccc(O)c2-c2c1c1ccc([N+](=O)[O-])cc1c(=O)n2CCCN1CCOCC1 | 50% | – | – | – | – | – | – | – | – | – | – | – | > 111000 | –
CC[C@@]1(O)C(=O)OCc2c1cc1n(c2=O)Cc2cc3ccccc3nc2-1 | – | – | – | – | – | – | inactive | – | – | – | – | – | – | –
O=C1c2cc(O)ccc2-c2c1c1ccc([N+](=O)[O-])cc1c(=O)n2CCCn1ccnc1 | 75% | < 10 | < 10 | < 10 | < 10 | – | – | < 10 | 19 | < 10 | – | < 10 | > 111000 | –
O=C1c2cccc(O)c2-c2c1c1ccc([N+](=O)[O-])cc1c(=O)n2CCCn1ccnc1 | 75% | – | – | – | – | – | – | – | – | – | – | – | > 111000 | –
NCCCn1c2c(c3ccc([N+](=O)[O-])cc3c1=O)C(=O)c1cccc(O)c1-2 | 50% | – | – | – | – | – | – | – | – | – | – | – | – | –
